Experimental findings from ChEMBL document CHEMBL1212866, “Synthesis and anti-hepatitis C virus activity of novel ethyl 1H-indole-3-carboxylates in vitro” (Bioorg Med Chem, 2010) are described below.

Data set [1] concerns Hepatitis C virus. The data set can be described thus: Antiviral activity against HCV 2a infected in human Huh7.5 cells assessed inhibition of viral entry at 100uM after 3 days. It is filed as functional, Hepacivirus hominis. The conditions noted are these: genotype 2a, Huh-7, 72 h. A digest of the protocol: (§1)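 Naive Huh-7.5 cells infected with viral particles carrying a subgenomic HCV RNA with a firefly luciferase reporter, then plated in 96-well format with compounds present. Luciferase activity read after three days of incubation. IC50 calculated; single-point lines give % inhibition at 100 µM.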

Data set [2] has as its system Hepatitis C virus. The data set can be described thus: Antiviral activity against HCV 2a infected in human Huh7.5 cells assessed inhibition of viral replication after 3 days by luciferase assay. Format: functional, Hepacivirus hominis, genotype 2a, Huh-7. The procedure, abridged:
(§2)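 Huh-7.5 cells transfected with an RNA transcript of a replicon carrying a firefly luciferase reporter, then plated in 96-well plates with compounds present. Luciferase activity measured after three days of incubation. IC50 calculated; single-point lines give % inhibition at 100 µM.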

Data set [3] is described as follows: Selectivity index, IC50 for human Huh7.5 cells to TC50 for inhibition of HCV 2a replication in human Huh7.5 cells. It is filed as functional, Huh-7. A digest of the protocol:
(§3)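 Index computed as TC50 divided by IC50. TC50 comes from the CellTiter-Blue viability assay in Huh-7.5 cells. IC50 comes from the luciferase-reporter HCV infection (entry) or replicon (replication) assay in Huh-7.5 cells, read after three days.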

Data set [4] concerns Hepatitis C virus. The data set can be described thus: Antiviral activity against HCV 2a infected in human Huh7.5 cells assessed inhibition of viral entry after 3 days. Format: functional, Hepacivirus hominis, genotype 2a, Huh-7. The procedure, abridged:
as §1

Data set [5] has as its system Hepatitis C virus. The data set can be described thus: Antiviral activity against HCV 2a infected in human Huh7.5 cells assessed inhibition of viral replication at 100 uM after 3 days by luciferase assay. It is filed as functional, Hepacivirus hominis. To be noted: genotype 2a, Huh-7, 72 h. The procedure, abridged: as §2
The nature of data set [6]: Cytotoxicity against human Huh7.5 cells by celltiter-blue viability assay. It is filed as cell-based. To be noted: Huh-7. The procedure, abridged:
(§4)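 Huh-7.5 cells exposed to compounds, and viability estimated by CellTiter-Blue, a resazurin reagent that metabolically active cells reduce to fluorescent resorufin (excitation 579 nm, emission 584 nm). TC50 taken as the 50% cytotoxic concentration; the single-point line reflects testing at 50 µM.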

A short description of data set [7]: Selectivity index, IC50 for human Huh7.5 cells to TC50 for inhibition of HCV 2a entry into human Huh7.5 cells. It is filed as functional, Huh-7. The procedure, abridged: as §3
Data set [8] is described as follows: Cytotoxicity against human Huh7.5 cells at 50 uM by celltiter-blue viability assay. The conditions noted are these: huh-7, 50 µM. It is filed as cell-based. The procedure, abridged: as §4

As to `CCOC(=O)c1c(CS(=O)(=O)c2ccccc2)n(C)c2ccc(CN3CCCC3)cc12`, the inhibition at 100 µM in the data set on Hepatitis C virus [1] was 95%; in the data set on Hepatitis C virus [5] it was 80%. The TC50 in the data set on Hepatitis C virus [2] and in the data set with Hepatitis C virus [4] was >50 µM throughout. Further, the “Selectivity Index” value in data set [3] is reported as >16.7; in data set [7], >10. The IC50 in data set [6] amounted to 3 µM. The Activity entry in data set [8] is “Non-toxic”.
Regarding `CCOC(=O)c1c(CSc2ccccc2)n(C)c2cc(Br)c(O)c(CN(C)C)c12` [UMIFENOVIR], the TC50 was 15 µM in the data set with Hepatitis C virus [2] and 12 µM in the data set with Hepatitis C virus [4]. Further, the figures for the “Selectivity Index” value in data set [3] and in data set [7] were 15 and 6, respectively. In data set [6], this molecule had a half-inhibitory concentration (IC50) of 1 µM.
In the same order, the values of `CCOC(=O)c1c(CS(=O)(=O)c2ccccc2)n(C)c2ccc(CN(C)C)cc12` are >50 µM, >50 µM, >5, >2.6 and 10 µM.
In the same order, the values of `CCOC(=O)c1c(C)n(C)c2ccc(CN(C)C)cc12` are >50 µM, >50 µM, >16.7, >6.3 and 3 µM.
In the case of `CCOC(=O)c1c(CS(=O)(=O)c2ccccc2)n(C)c2ccc(CN3CCOCC3)cc12`, the TC50 in the data set with Hepatitis C virus [2] and with Hepatitis C virus [4] was >50 µM in each case. Besides, the results for the “Selectivity Index” value in data set [3] and in data set [7] were >12.5 and >3.6, respectively. In addition, in data set [6], the half-maximal inhibitory concentration (IC50) stood at 4 µM.
Regarding `CCOC(=O)c1c(C)n(C)c2ccc(CN3CCCC3)cc12`, the TC50 in the data set with Hepatitis C virus [2] and in the data set with Hepatitis C virus [4] was >50 µM throughout. For the same molecule, the results for the “Selectivity Index” value in data set [3] and in data set [7] were >10 and >3.8, respectively. The same molecule showed a concentration for half-maximal inhibition (IC50) in data set [6] of 5 µM.
For `CCOC(=O)c1c(CS(=O)(=O)c2ccccc2)n(C)c2ccc(CN3CCN(C)CC3)cc12`, the TC50 with Hepatitis C virus [2] and in the data set on Hepatitis C virus [4] was >50 µM throughout. The entries for the “Selectivity Index” value in data set [3] and in data set [7] were >12.5 and >6.3, respectively. The molecule further came in with a 50% inhibitory concentration (IC50) in data set [6] of 4 µM.
Regarding `CCOC(=O)c1c(CS(=O)(=O)c2ccccc2)n(C)c2ccc(CN3CCCNCC3)cc12`, the TC50 in the data set with Hepatitis C virus [2] and in the data set on Hepatitis C virus [4] was >50 µM throughout. Further, the “Selectivity Index” value was >4.2 in data set [3] and >2.4 in data set [7]. The same molecule had an IC50 in data set [6] of 12 µM.
Take `CCOC(=O)c1c(CS(=O)(=O)c2ccccc2)n(C)c2ccc(Cn3ccnc3)cc12`: the TC50 in the data set with Hepatitis C virus [2] was determined as 18 µM; in the data set with Hepatitis C virus [4] it was 23 µM. The “Selectivity Index” value is listed as 1.2 in data set [3] and 4.6 in data set [7]. In addition, the half-inhibitory concentration (IC50) in data set [6] was 15 µM.
